Assay results: ChEMBL document CHEMBL3120154, “2-[N-Alkyl(R-phenyl)-aminomethyl]-3-phenyl-7-trifluoromethylquinoxalines as anticancer agents inhibitors of folate enzymes” (Eur J Med Chem, 2014)

What was measured:
MCF7 [1] = assay: Cytotoxicity against human MCF7 cells assessed as cell growth at 10^-4 M after 48 hrs by alamar blue assay relative to untreated control; assay type: functional; settings: MCF7, 48 h, read-out: Activity
In short: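 Three-cell-line prescreen. Each line was inoculated and preincubated on a microtiter plate, then the agent was added at a single concentration (10^-4 or 10^-5 M) and incubated 48 h. Endpoint was measured with alamar blue, and growth is reported as a percentage of untreated control cells.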

U-251 = assay: Cytotoxicity against human U251 cells at 10^-4 M after 48 hrs by SRB assay; assay type: functional; settings: U-251, 48 h, read-out: GI
In short: (§1)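 Second-stage screen in the 60-cell-line human tumor panel at NCI, over a 5-log range (100, 10, 1, 0.1, 0.01 micromolar). Cells were exposed to drug for 48 h and growth was estimated with a sulforhodamine B protein stain. The value is percent growth inhibition at each concentration.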

RPMI-8226 = assay: Cytotoxicity against human RPMI8226 cells at 10^-4 M after 48 hrs by SRB assay; assay type: functional; settings: RPMI-8226, 48 h, read-out: GI; in short: as §1
OVCAR-8 = assay: Cytotoxicity against human OVCAR8 cells at 10^-4 M after 48 hrs by SRB assay; assay type: functional; settings: OVCAR-8, 48 h, read-out: GI; in short: as §1
UACC-62 = assay: Cytotoxicity against human UACC62 cells at 10^-4 M after 48 hrs by SRB assay; assay type: functional; settings: UACC-62, 48 h, read-out: GI; in short: as §1
SK-MEL-28 = assay: Cytotoxicity against human SK-MEL-28 cells at 10^-4 M after 48 hrs by SRB assay; assay type: functional; settings: SK-MEL-28, 48 h, read-out: GI; in short: as §1
NCI-H23 = assay: Cytotoxicity against human NCI-H23 cells at 10^-4 M after 48 hrs by SRB assay; assay type: functional; settings: NCI-H23, 48 h, read-out: GI
In short: (§2)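 Run in the NCI 60-cell-line screen after a three-line prescreen. Cells got a 48 h drug exposure; viability/growth was estimated with the sulforhodamine B protein assay. Growth inhibition (I%) was recorded at 100, 10, 1, 0.1 and 0.01 micromolar. Percent growth is relative to untreated control cells, and negative values indicate cell kill.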

HCT-15 = assay: Cytotoxicity against human HCT15 cells at 10^-4 M after 48 hrs by SRB assay; assay type: functional; settings: HCT-15, 48 h, read-out: GI
In short: (§3)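 Run by NCI on its 60-line human tumor cell panel, after a three-cell-line prescreen. Cells were exposed to drug for 48 h over a 5-log range: 100, 10, 1, 0.1 and 0.01 micromolar. Growth was estimated by sulforhodamine B (SRB) protein staining. Percent growth inhibition (I%) was recorded at each concentration relative to untreated control cells.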

SK-MEL-2 = assay: Cytotoxicity against human SK-MEL-2 cells at 10^-4 M after 48 hrs by SRB assay; assay type: functional; settings: SK-MEL-2, 48 h, read-out: GI; in short: as §1
SN12C = assay: Cytotoxicity against human SN12C cells at 10^-4 M after 48 hrs by SRB assay; assay type: functional; settings: read-out: GI; in short: as §1
BT-549 = assay: Cytotoxicity against human BT549 cells at 10^-4 M after 48 hrs by SRB assay; assay type: functional; settings: BT-549, 48 h, read-out: GI; in short: as §3
SW-620 = assay: Cytotoxicity against human SW620 cells at 10^-4 M after 48 hrs by SRB assay; assay type: functional; settings: SW-620, 48 h, read-out: GI; in short: as §1
ACHN = assay: Cytotoxicity against human ACHN cells at 10^-4 M after 48 hrs by SRB assay; assay type: functional; settings: read-out: GI; in short: as §3
KM12 = assay: Cytotoxicity against human KM12 cells at 10^-4 M after 48 hrs by SRB assay; assay type: functional; settings: KM12, 48 h, read-out: GI; in short: as §2
HCC 2998 = assay: Cytotoxicity against human HCC2998 cells at 10^-4 M after 48 hrs by SRB assay; assay type: functional; settings: HCC 2998, 48 h, read-out: GI; in short: as §3
[2] = Cytotoxicity against human UACC257 cells at 10^-4 M after 48 hrs by SRB assay; assay type: functional; settings: UACC-257, 48 h, read-out: GI; in short: as §1
NCI-H460 = assay: Cytotoxicity against human NCI-H460 cells at 10^-4 M after 48 hrs by SRB assay; assay type: functional; settings: NCI-H460, 48 h, read-out: GI; in short: as §2
LOX IMVI = assay: Cytotoxicity against human LOXIMVI cells at 10^-4 M after 48 hrs by SRB assay; assay type: functional; settings: read-out: GI; in short: as §2
HT-29 = assay: Cytotoxicity against human HT-29 cells at 10^-4 M after 48 hrs by SRB assay; assay type: functional; settings: HT-29, 48 h, read-out: GI; in short: as §3
MCF7 [3] = assay: Cytotoxicity against human MCF7 cells at 10^-4 M after 48 hrs by SRB assay; assay type: functional; settings: MCF7, 48 h, read-out: GI; in short: as §2
SF-295 = assay: Cytotoxicity against human SF295 cells at 10^-4 M after 48 hrs by SRB assay; assay type: functional; settings: SF-295, 48 h, read-out: GI; in short: as §1
A549 = assay: Cytotoxicity against human A549 cells at 10^-4 M after 48 hrs by SRB assay; assay type: functional; settings: A549, 48 h, read-out: GI; in short: as §3
MOLT-4 = assay: Cytotoxicity against human MOLT4 cells at 10^-4 M after 48 hrs by SRB assay; assay type: functional; settings: MOLT-4, 48 h, read-out: GI; in short: as §2
SF-268 = assay: Cytotoxicity against human SF268 cells assessed as cell growth at 10^-4 M after 48 hrs by alamar blue assay relative to untreated control; assay type: functional; settings: SF-268, 48 h, read-out: Activity
In short: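 Three-cell-line prescreen at NCI. Each line was seeded and pre-incubated, then given a single concentration (10^-4 or 10^-5 M) and incubated for 48 h. The end-point was alamar blue. The value is percent growth of treated cells versus untreated control cells, with negative numbers indicating cell kill.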

[4] = Cytotoxicity against human OVCAR5 cells at 10^-4 M after 48 hrs by SRB assay; assay type: functional; settings: OVCAR-5, 48 h, read-out: GI; in short: as §1
M14 = assay: Cytotoxicity against human M14 cells at 10^-4 M after 48 hrs by SRB assay; assay type: functional; settings: M14, 48 h, read-out: GI; in short: as §2
SK-MEL-5 = assay: Cytotoxicity against human SK-MEL-5 cells at 10^-4 M after 48 hrs by SRB assay; assay type: functional; settings: SK-MEL-5, 48 h, read-out: GI; in short: as §1
[5] = Cytotoxicity against human Hs578T cells at 10^-4 M after 48 hrs by SRB assay; assay type: functional; settings: Hs-578T, read-out: GI; in short: as §3
IGROV-1 = assay: Cytotoxicity against human IGROV1 cells at 10^-4 M after 48 hrs by SRB assay; assay type: functional; settings: IGROV-1, 48 h, read-out: GI; in short: as §3
K562 = assay: Cytotoxicity against human K562 cells at 10^-4 M after 48 hrs by SRB assay; assay type: functional; settings: K562, 48 h, read-out: GI; in short: as §2
NCI-H322M = assay: Cytotoxicity against human NCI-H322M cells at 10^-4 M after 48 hrs by SRB assay; assay type: functional; settings: read-out: GI; in short: as §2
CAKI-1 = assay: Cytotoxicity against human Caki1 cells at 10^-4 M after 48 hrs by SRB assay; assay type: functional; settings: CAKI-1, 48 h, read-out: GI; in short: as §3
Thymidylate synthase = Thymidylate synthase (Homo sapiens, UniProt P04818); assay: Competitive inhibition of human thymidylate synthase by spectrophotometry
Chain of Thymidylate synthase (P04818 whole entry): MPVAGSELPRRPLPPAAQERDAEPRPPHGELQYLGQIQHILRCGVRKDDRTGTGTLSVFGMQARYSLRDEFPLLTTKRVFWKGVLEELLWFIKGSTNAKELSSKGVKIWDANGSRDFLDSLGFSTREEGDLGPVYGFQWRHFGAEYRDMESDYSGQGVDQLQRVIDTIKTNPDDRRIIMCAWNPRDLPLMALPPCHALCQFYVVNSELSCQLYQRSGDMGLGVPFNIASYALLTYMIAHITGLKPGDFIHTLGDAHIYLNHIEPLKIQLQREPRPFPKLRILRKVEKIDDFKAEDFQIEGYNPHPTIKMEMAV

| Structure (SMILES) | growth at 100 µM (MCF7 [1]) [%] | inhibition of growth at 100 µM (U-251) [%] | inhibition of growth at 100 µM (RPMI-8226) [%] | inhibition of growth at 100 µM (OVCAR-8) [%] | inhibition of growth at 100 µM (UACC-62) [%] | inhibition of growth at 100 µM (SK-MEL-28) [%] | inhibition of growth at 100 µM (NCI-H23) [%] | inhibition of growth at 100 µM (HCT-15) [%] | inhibition of growth at 100 µM (SN12C) [%] | inhibition of growth at 100 µM (BT-549) [%] | inhibition of growth at 100 µM (SW-620) [%] | inhibition of growth at 100 µM (ACHN) [%] | inhibition of growth at 100 µM (KM12) [%] | inhibition of growth at 100 µM [2] [%] | inhibition of growth at 100 µM (NCI-H460) [%] | inhibition of growth at 100 µM (LOX IMVI) [%] | inhibition of growth at 100 µM (HT-29) [%] | inhibition of growth at 100 µM (MCF7 [3]) [%] | inhibition of growth at 100 µM (SF-295) [%] | inhibition of growth at 100 µM (A549) [%] | other results |
| --- | --- | --- | --- | --- | --- | --- | --- | --- | --- | --- | --- | --- | --- | --- | --- | --- | --- | --- | --- | --- | --- |
| C#CCN(Cc1nc2cc(C(F)(F)F)ccc2nc1-c1ccccc1)c1ccc(OC(F)(F)F)cc1 | 17 | 70 | 88 | 57 | 64 | < 40 | 60 | 47 | 83 | 86 | 75 | 65 | 112 | 44 | 78 | 102 | 77 | 79 | 49 | 60 | inhibition of growth at 100 µM (SK-MEL-2): < 40%; inhibition of growth at 100 µM (HCC 2998): 104%; inhibition of growth at 100 µM (MOLT-4): 79%; growth at 100 µM (SF-268): 21%; inhibition of growth at 100 µM [4]: < 40%; inhibition of growth at 100 µM (M14): 76%; inhibition of growth at 100 µM (SK-MEL-5): 86%; inhibition of growth at 100 µM [5]: < 40%; inhibition of growth at 100 µM (IGROV-1): 81%; inhibition of growth at 100 µM (K562): 78%; inhibition of growth at 100 µM (NCI-H322M): 79%; inhibition of growth at 100 µM (CAKI-1): 69% |
| C#CCN(Cc1nc2cc(C(F)(F)F)ccc2nc1-c1ccccc1)c1ccc(F)cc1 | 41 | 85 | 117 | 96 | 96 | 71 | 31 | 97 | 102 | 77 | 93 | 89 | 124 | 119 | 94 | 101 | 80 | 89 | 68 | 123 | Ki (Thymidylate synthase): 2380 nM; inhibition of growth at 100 µM (MOLT-4): 81%; growth at 100 µM (SF-268): 90%; inhibition of growth at 100 µM [4]: 56%; inhibition of growth at 100 µM (M14): 71%; inhibition of growth at 100 µM (SK-MEL-5): 180%; inhibition of growth at 100 µM [5]: 94%; inhibition of growth at 100 µM (IGROV-1): 86%; inhibition of growth at 100 µM (K562): 89%; inhibition of growth at 100 µM (NCI-H322M): 123%; inhibition of growth at 100 µM (CAKI-1): 110% |
